Screening data: PubChem BioAssay, several laboratories
H9c2 TAG inh = triacylglycerol accumulation inhibition; H9c2 cells, Nile Red lipid (TAG) fluorescence; cells loaded with 200 µM oleic acid; inhibition, % at 12.5 µM; 230,000 compounds, 0.66% hits; AID 651582;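 active means pattern-corrected inhibition of lipid staining of at least 50% with the nuclear-stain viability signal not falling by more than 50%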;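 further: 0% = DMSO wells and 100% = triacsin C control wells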
Rad51 HR inh = blocks human Rad51 in homologous recombination | inhibition, % at 10 µM | hRad51 DNA strand exchange, fluorescence dequenching | 200,000 compounds, 0.085% hits;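 active means inhibition above 40% at the single screening dose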;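 further: 0% = DMSO control wells and 100% = blanks with heterologous ssDNA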
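System: hRad51 filaments on single-stranded DNA; reagent: Fluorescein- and BHQ1-tagged 47-mer duplex; compound dosing: one concentration, 10 µM final; timing: filaments 15 min 37 °C, then compound 30 min; measured by: fluorescein emission 520 nm, excitation 485 nm; benchmarks: per-plate controls and blanks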
Mdm2 ligase inh = inhibitors of human Mdm2 E3 ubiquitin ligase. cell-based MDM2 ubiquitination luciferase reporter, 2 h; 0 = plate control, 100 = twice control, blank-subtracted. AID 1230. Q00987. 210,000 compounds, 0.11% hits. signal enhancement, % at 5 µM;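 active means signal enhancement of 30% or more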;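 further: luminescence tracks abundance of the self-degrading MDM2-luciferase fusion protein; higher signal means inhibition of MDM2 E3 ligase activity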
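Timing – 2 h compound exposure at 37 °C · Assay system – mammalian cells stably expressing self-ubiquitinating, self-degrading MDM2 E3–luciferase fusion · Amount – 2000 cells seeded into each well · Measure – % luminescence enhancement versus blank-corrected plate control mean · Measured by – SteadyLite luminescence, 15 min reagent step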
Hck-Nef inh = blocks Nef-activated human Hck kinase | 220,000 compounds, 0.68% hits | AID 463187 | inhibition, % at 20 µM | Recombinant Hck-YEEI plus Nef, Z-Lyte FRET kinase assay | P08631;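 active means Hck-Nef kinase inhibition above about 50%, limit read from the data; inactive means inhibition below that limit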;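 further: 0% = DMSO with Hck plus Nef and 100% = Hck alone without Nef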
Target sequence (P08631 whole entry, looked up): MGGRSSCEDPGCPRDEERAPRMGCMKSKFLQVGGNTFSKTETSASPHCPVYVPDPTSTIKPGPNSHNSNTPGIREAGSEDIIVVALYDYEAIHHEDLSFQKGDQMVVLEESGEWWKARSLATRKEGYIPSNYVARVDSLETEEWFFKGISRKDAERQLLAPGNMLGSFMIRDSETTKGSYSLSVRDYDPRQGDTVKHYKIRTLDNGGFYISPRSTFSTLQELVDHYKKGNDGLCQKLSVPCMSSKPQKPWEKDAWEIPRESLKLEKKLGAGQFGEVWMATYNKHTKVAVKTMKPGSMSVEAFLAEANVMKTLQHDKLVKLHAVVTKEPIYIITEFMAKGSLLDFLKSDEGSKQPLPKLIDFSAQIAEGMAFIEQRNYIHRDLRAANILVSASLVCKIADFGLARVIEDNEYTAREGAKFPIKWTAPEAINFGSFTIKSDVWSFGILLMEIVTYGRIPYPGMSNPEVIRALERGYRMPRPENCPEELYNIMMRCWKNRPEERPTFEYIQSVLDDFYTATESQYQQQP
PERK inh = inhibitors of human PERK kinase; Q9NZJ5; inhibition, % at 5.6 µM; CHO PERK-DD fusion, SEAP luminescence translation reporter; 220,000 compounds, 0.17% hits;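 active means inhibition above the mean inhibition of all tested compounds plus 3 SD, set separately per screening campaign, cut at about 2.9% in these data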;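 further: PERK kinase domain activated by AP20187 dimerizer at 100 nM; 0% = DMSO with dimerizer and 100% = rapamycin at 8.4 µM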
PKD1 kinase inh = blocks activity of human protein kinase D1. Q15139. AID 797. inhibition, % (test concentration not listed). 200,000 compounds, 0.056% hits. PKD1 kinase fluorescence polarization assay; in the data active means inhibition above about 50%
Active calls of the source: *; nt = not tested or not shown. Compounds with a hit are over-represented: about 1.3% of the library has one in this group of screens.

SMILES	H9c2 TAG inh	Rad51 HR inh	Mdm2 ligase inh	Hck-Nef inh	PERK inh	PKD1 kinase inh
NC(=O)C1=C[C@@H](C2CCCCC2)C[C@@H](OCCCCO)O1	10.5	-3.8	nt	1.3	0.7	18.6
CCCCc1cc(=O)oc2cc(O)ccc12	-1.0	-2.8	-9.1	115.2*	0.6	-1.6
Cc1cc(-c2nc3cccnc3s2)ccc1NS(=O)(=O)c1ccc2c(c1)OCCO2	-7.6	0.6	-2.1	70.5*	-0.1	-11.7
O=C(/C=C\c1ccccc1)Oc1cccc2cccnc12	0.8	-62.1	-8.2	23.6	0.4	-1.4
COc1cc(C2(O)CCCCC2C)cc(OC)c1OC (stereo unspecified)	nt	nt	-7.6	2.4	0.9	-7.3
S=C(NN=C(c1ccccc1)c1ccccn1)N(Cc1ccccn1)Cc1ccccn1	62.4*	nt	nt	nt	nt	nt
CCCCc1cc(=O)oc2c(CN3CCCC3)c(O)c(Cl)cc12	2.1	1.2	-22.3	152.9*	-0.2	3.9
COc1ccc(NC(=O)c2cccc(S(=O)(=O)NCc3ccccc3)c2)cc1S(N)(=O)=O	7.5	nt	nt	nt	nt	nt
Cc1nc2c(N)nn(C)c2nc1C	3.2	nt	nt	nt	nt	nt
CCc1ccc(O)c(N=Cc2ccccc2O)c1	nt	-3.8	8.7	0.9	1.1	-14.9
O=C1C=CC(=O)c2c(O)c(N3CCN(CCOCCO)CC3)c(Br)c(O)c21	100.7*	nt	nt	nt	nt	nt
Cc1cccc(CN2CCCC(C(=O)c3ccc4c5c(cccc35)CC4)C2)n1 (stereo unspecified)	-3.1	-3.1	6.0	153.6*	1.2	-2.1
Oc1ccc(Cl)cc1C(C#Cc1ccccc1)N1CCOCC1 (stereo unspecified)	3.1	-4.9	-6.2	-0.8	-0.3	-4.6
N=C1/C(=C\c2ccc(SCc3ccccc3)o2)C(=O)N=C2SC=NN12	nt	-15.8	-1.7	32.0	0.4	9.2
CN(C)/C=C/c1c([N+](=O)[O-])c2ccc(O)cc2n1-c1ccccc1	0.9	18.5	-15.7	104.5*	1.1	nt
COc1ccc(-c2cc(C(F)(F)F)nc(SCC(=O)NCc3cnn(C)c3C)n2)cc1OC	nt	12.0	34.8*	-5.8	-0.6	-5.0
O=C(N/N=C/c1cc(Cl)ccc1O)c1ccncc1	53.2*	-44.0	-2.1	-3.4	1.6	nt
CCOC(=O)c1sc(=NC(=O)CCS(=O)(=O)c2ccccc2)n(C)c1C	3.2	-10.7	1.9	7.6	0.3	90.6*
Nc1c(C(=O)NCCN2CCOCC2)c2nc3ccccc3nc2n1CCc1ccccc1	nt	5.7	-8.2	47.9	-1.3	-13.9
Cc1ccc(-n2c(=O)c3cc4c(=O)n(-c5ccc(C)c(C)c5)c(=O)c4c(C(=O)c4ccc(C(=O)O)cc4)c3c2=O)cc1C	4.0	9.8	nt	92.4*	0.4	nt
COC(=O)C1=CN(CC2CCCO2)C=C(C(=O)OC)C1c1ccccc1C(F)(F)F (stereo unspecified)	11.2	2.4	-9.1	31.5	0.5	-0.6
O=C(CCl)N(c1ccccc1)c1c[nH]c2ccccc12	78.7*	13.3	-2.5	-1.4	-0.8	-4.3
COc1ccccc1NC(=O)C(C)NC(c1ccccc1)c1ccccc1 (stereo unspecified)	-8.5	nt	nt	nt	nt	nt
COc1ccc(N=Cc2c[nH][nH]c2=O)cc1	15.9	0.5	13.3	2.6	0.3	-0.1
O=c1cc(-c2ccc(Br)cc2)[nH][nH]1	-1.7	12.3	-6.5	-0.7	2.9*	-6.3
SMILES	H9c2 TAG inh	Rad51 HR inh	Mdm2 ligase inh	Hck-Nef inh	PERK inh	PKD1 kinase inh
O=C(CN1C(=O)c2ccccc2S1(=O)=O)Nc1ccc(S(=O)(=O)N2CCCC2)cc1	nt	-1.5	-73.0	3.3	1.8	-10.0
CCc1nnc(NS(=O)(=O)c2ccc(NC(=S)NC(=O)/C=C/c3ccccc3)cc2)s1	nt	-2.2	-2.1	4.7	0.7	1.0
CCn1nc(NC(=O)C2CCCO2)c2cc3cc(C)ccc3nc21 (stereo unspecified)	0.6	3.9	-7.7	9.2	0.6	1.0
Cc1ccnc(NS(=O)(=O)c2cc(C(F)(F)F)ccc2Cl)c1	nt	nt	-23.5	4.5	3.4*	nt
CCCCc1cc(=O)oc2c(CN(CC)CC)c(O)c(Cl)cc12	25.5	-7.0	-9.3	154.6*	0.0	-11.0
CN(C)CC(c1ccccc1)c1ccccc1	6.4	10.4	-8.7	14.2	4.3*	nt
Cc1ccc(O)c(-c2cc(-c3ccccc3[N+](=O)[O-])[nH]n2)c1	nt	nt	-4.0	12.4	0.9	-5.6
O=C(CN1C(=O)c2ccccc2S1(=O)=O)Nc1ccc(S(=O)(=O)N2CCCCC2)cc1	1.8	72.8*	-1.2	0.8	0.5	2.6
O=C(O)c1cccnc1Sc1ccccc1Cl	-2.2	nt	-5.5	11.3	3.2*	nt
Cc1ccc(/C=C2\SC(=S)N(c3cccnc3)C2=O)o1	-1.0	-5.8	nt	16.2	1.3	nt
COc1ccccc1C(=O)C1CCCN(C(=O)CCn2cnnn2)C1 (stereo unspecified)	9.2	-2.6	-18.1	26.0	-0.1	nt
CNc1nc(CC(C)=O)ns1	nt	2.0	-8.4	2.6	0.7	2.5
Cc1ccc([N+](=O)[O-])cc1N=C(c1cccc([N+](=O)[O-])c1)N1CCOCC1	6.9	3.1	-1.4	-0.7	9.5*	0.4
S=C(NCc1cccs1)NCC1CCCO1 (stereo unspecified)	4.7	-5.2	-88.2	11.4	-0.7	1.1
Nc1c(C(=O)NCc2ccc3c(c2)OCO3)c2nc3ccccc3nc2n1CCCN1CCOCC1	nt	-2.6	-5.0	41.5	-1.1	-10.6
CCN(CC)S(=O)(=O)c1ccc(S(=O)(=O)N(CC(=O)Nc2ccccc2)CC2CCCO2)cc1 (stereo unspecified)	nt	-6.2	nt	10.1	1.2	-7.4
COCCCN1C(=O)/C(=C\c2ccc3c(c2)OCO3)C(C(=O)OC)=C1C	20.2	-17.9	-12.3	5.5	3.2*	-6.4
CCSc1nc2ccccc2n1C(=O)/C=C\c1ccc(OC)c(OC)c1	21.3	-14.3	42.7*	2.7	0.3	6.4
CCN(CC)c1ccc(C(NC(=O)C(C)C)c2ccc3cccnc3c2O)cc1 (stereo unspecified)	30.6	nt	nt	nt	nt	nt
COc1ccc(C2=NN(C(=O)CSc3nc4ncc(Cl)cc4[nH]3)C(c3ccco3)C2)cc1 (stereo unspecified)	1.4	-24.0	-2.4	21.5	-0.3	0.6
O=C(Cc1ccc(-n2c(=O)c3ccccc3n(Cc3ccccc3Cl)c2=O)cc1)NCC1CCCO1 (stereo unspecified)	1.6	-1.7	30.4*	20.9	0.1	-0.9
O=C1CC(=O)c2c1cccc2[N+](=O)[O-]	nt	20.3	-10.7	74.9*	-0.2	nt
O=C1Nc2ccccc2N(O)N1c1cc(-c2ccccc2Cl)no1	9.9	-2.4	-13.4	1.0	3.2*	-8.2
C/C(N=Nc1nc2ccccc2s1)=N\Nc1ccccc1O	58.0*	13.7	-19.4	25.7	-0.8	nt
CCOC(=O)/C(=N/Nc1ccccc1)c1csc(Nc2ccccc2)n1	nt	-2.5	0.2	-2.1	-0.3	2.6
CC1=NN(c2ccccc2)C(=O)C1=Cc1ccccc1	4.0	nt	nt	nt	nt	nt
